Calls of active or inactive are those of the source. No cut-off for these calls is given here.
Legend:
Calu-3 = assay: Cytotoxicity against human Calu3 cells after 96 hrs by Cell Titer Glo assay; format: functional, cell-based; settings: Calu-3, 96 h
In short: (§1)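 Cells were grown in RPMI/L-glutamine with penicillin 1000 U/ml, streptomycin 1 mg/mL and 5% FBS, humidified, at 37 °C and 5% CO2. They were seeded in 384-well plates at 750 (Calu-3) or 500 (H2887) cells/well and left overnight. Compounds in DMSO were added at 50 μM to 1 nM final, with 0.5% DMSO final. After 96 h, CellTiter-Glo was added, plates sat 10 min at room temperature, and luminescence was normalized to DMSO-only wells.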

[1] = Cytotoxicity against human NCI-H2887 cells after 96 hrs by Cell Titer Glo assay; format: functional, cell-based; settings: NCI-H2887, 96 h; in short: as §1
C127 [2] = assay: Epigenetic modulation in mouse C127 cells expressing CMV promoter assessed as induction of GFP expression at 10 uM after 24 hrs by LDR assay
C127 [3] = assay: Epigenetic modulation in mouse C127 cells expressing CMV promoter assessed as induction of GFP expression at 1 uM after 24 hrs by LDR assay

Structure (SMILES)	IC50 (Calu-3)	IC50 [1]	Activity (C127 [2])	Activity (C127 [3])
Cc1c(O)c(CCC(C)C)c2c3c1OC(C)(C)N=C3c1cccc(O)c1C2=O	> 50 µM	> 50 µM		
Cc1c(O)c(CCC(C)C)c2c(c1O)C(=O)c1cccc(O)c1C2=O [LUPINACIDIN A]	8.8 µM	3.1 µM		
Cc1c(O)c2c(c(O)c1C(=O)CCC(C)C)C(=O)c1c(O)cccc1C2=O [GALVAQUINONE B]	12.2 µM	5 µM	Active	Active
Cc1c(O)c(C(=O)CC(C)C)c2c(c1O)C(=O)c1cccc(O)c1C2=O [GALVAQUINONE C]	> 50 µM	> 50 µM		
Cc1cc(O)c2c(c1O)C(=O)c1cccc(O)c1C2=O [ISLANDICIN]	> 50 µM	> 50 µM		
Cc1cc2c(c(O)c1C(=O)CCC(C)C)C(=O)c1c(O)cccc1C2=O [GALVAQUINONE A]	> 50 µM	> 50 µM	Active	

Source: ChEMBL document CHEMBL2150963, “Anthraquinones from a marine-derived Streptomyces spinoverrucosus” (J Nat Prod, 2012)
